Laboratory results reported in ChEMBL document CHEMBL4406880, “Design, synthesis, and bioactivity of dihydropyrimidine derivatives as kinesin spindle protein inhibitors” (Bioorg Med Chem, 2019).

Assays:
Format in all cases: functional
[1] = test system: COLO 205; experiment: Growth inhibition of human COLO205 cells assessed as cell viability at 0.1 uM incubated for 48 hrs by sulforhodamine B assay; settings: COLO 205, 48 h, read-out: Activity
[2] = test system: MDA-MB-435; experiment: Growth inhibition of human MDA-MB-435 cells assessed as cell viability at 1 uM incubated for 48 hrs by sulforhodamine B assay; settings: MDA-MB-435, 48 h, read-out: Activity
[3] = test system: NCI-H23; experiment: Growth inhibition of human NCI-H23 cells assessed as cell viability at 0.001 uM incubated for 48 hrs by sulforhodamine B assay relative to control; settings: NCI-H23, 48 h, read-out: Activity
[4] = test system: LOX IMVI; experiment: Growth inhibition of human LOXIMVI cells incubated for 48 hrs by sulforhodamine B assay
Procedure, shortened: (§1)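 NCI-60 five-dose SRB assay in RPMI 1640 with 5% FBS, 37 °C, 5% CO2. Compound given at five tenfold dilutions, 0.01–100 µM, for 48 h. Adherent cells fixed with TCA, suspension cells with 16% final TCA. Bound SRB read at 515 nm and growth calculated against time-zero and untreated controls. GI50 taken from dose–response curves as the concentration giving a 50% decrease in net cell growth.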

[5] = test system: EKVX; experiment: Growth inhibition of human EKVX cells assessed as cell viability at 1 uM incubated for 48 hrs by sulforhodamine B assay; settings: read-out: Activity
[6] = test system: OVCAR-5; experiment: Growth inhibition of human OVCAR5 cells assessed as cell viability at 0.001 uM incubated for 48 hrs by sulforhodamine B assay relative to control; settings: OVCAR-5, 48 h, read-out: Activity
[7] = test system: SNB-19; experiment: Growth inhibition of human SNB19 cells incubated for 48 hrs by sulforhodamine B assay; settings: SNB-19, 48 h
Procedure, shortened: (§2)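 NCI-60 five-dose SRB assay. Cells were exposed for 48 h to tenfold dilutions of 0.01, 0.1, 1, 10 and 100 µM, in RPMI 1640 with 5% FBS. Plates fixed with TCA at the time of drug addition served as the time-zero reference. GI50 is the concentration giving a 50% reduction in net growth. TGI is total growth inhibition. LC50 is a net 50% loss of the initial cells.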

[8] = test system: OVCAR-3; experiment: Growth inhibition of human OVCAR3 cells incubated for 48 hrs by sulforhodamine B assay; settings: OVCAR-3, 48 h; procedure, shortened: as §1
[9] = test system: T47D; experiment: Growth inhibition of human T47D cells assessed as cell viability at 0.1 uM incubated for 48 hrs by sulforhodamine B assay; settings: read-out: Activity
[10] = test system: DU-145; experiment: Growth inhibition of human DU145 cells assessed as cell viability at 1 uM incubated for 48 hrs by sulforhodamine B assay; settings: DU-145, 48 h, read-out: Activity
[11] = test system: SK-OV-3; experiment: Growth inhibition of human SKOV3 cells incubated for 48 hrs by sulforhodamine B assay; settings: SK-OV-3, 48 h; procedure, shortened: as §2
[12] = test system: CAKI-1; experiment: Growth inhibition of human Caki1 cells assessed as cell viability at 1 uM incubated for 48 hrs by sulforhodamine B assay; settings: CAKI-1, 48 h, read-out: Activity
[13] = test system: MDA-MB-468; experiment: Growth inhibition of human MDA-MB-468 cells assessed as cell viability at 0.1 uM incubated for 48 hrs by sulforhodamine B assay; settings: MDA-MB-468, 48 h, read-out: Activity
[14] = test system: MCF7; experiment: Growth inhibition of human MCF7 cells assessed as cell viability at 1 uM incubated for 48 hrs by sulforhodamine B assay; settings: MCF7, 48 h, read-out: Activity
[15] = test system: LOX IMVI; experiment: Growth inhibition of human LOXIMVI cells assessed as cell viability at 0.1 uM incubated for 48 hrs by sulforhodamine B assay; settings: read-out: Activity
[16] = test system: MCF7; experiment: Growth inhibition of human MCF7 cells incubated for 48 hrs by sulforhodamine B assay; settings: MCF7, 48 h; procedure, shortened: as §1
[17] = test system: SR; experiment: Growth inhibition of human SR cells assessed as cell viability at 100 uM incubated for 48 hrs by sulforhodamine B assay; settings: read-out: Activity
[18] = test system: SN12C; experiment: Growth inhibition of human SN12C cells assessed as cell viability at 0.001 uM incubated for 48 hrs by sulforhodamine B assay relative to control; settings: read-out: Activity
[19] = test system: BT-549; experiment: Growth inhibition of human BT549 cells assessed as cell viability at 100 uM incubated for 48 hrs by sulforhodamine B assay; settings: BT-549, 48 h, read-out: Activity
[20] = test system: HOP-92; experiment: Growth inhibition of human HOP92 cells assessed as cell viability at 1 uM incubated for 48 hrs by sulforhodamine B assay; settings: HOP-92, 48 h, read-out: Activity
[21] = test system: BT-549; experiment: Growth inhibition of human BT549 cells assessed as cell viability at 1 uM incubated for 48 hrs by sulforhodamine B assay; settings: BT-549, 48 h, read-out: Activity
[22] = test system: Hs-578T; experiment: Growth inhibition of human Hs 578T cells assessed as cell viability at 0.1 uM incubated for 48 hrs by sulforhodamine B assay; settings: read-out: Activity
[23] = test system: SK-MEL-28; experiment: Growth inhibition of human SK-MEL-28 cells incubated for 48 hrs by sulforhodamine B assay; settings: SK-MEL-28, 48 h; procedure, shortened: as §2
[24] = test system: HCT-15; experiment: Growth inhibition of human HCT15 cells assessed as cell viability at 1 uM incubated for 48 hrs by sulforhodamine B assay; settings: HCT-15, 48 h, read-out: Activity
[25] = test system: EKVX; experiment: Growth inhibition of human EKVX cells incubated for 48 hrs by sulforhodamine B assay
Procedure, shortened: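 NCI-60 five-dose mode: five tenfold dilutions (0.01, 0.1, 1, 10, 100 µM) are applied for 48 h to cells in RPMI 1640 with 5% FBS at 37 °C. Endpoint is TCA fixation with sulforhodamine B read at 515 nm. % growth comes from the 0 h and control absorbances. GI50 is the concentration giving a 50% reduction in net cell growth.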

[26] = read-out: LC50 (the source's name)
[27] = read-out: pLC50 (the source's name) (converted)

Q: For `CC1=C(C(=O)OCc2ccccc2)C(c2ccc3c(c2)OCO3)n2c(nc3ccccc32)N1` (racemic), which viability at 0.1 µM [1] is on record?
A: Its viability at 0.1 µM is 101%.

Q: And the viability at 1 µM [2]?
A: The viability at 1 µM was -39%.

Q: And the viability at 0.001 µM [3]?
A: The viability at 0.001 µM was 93%.

Q: And the GI50 ([4]; read-out: GI50)?
A: Its GI50 is 0.55 µM.

Q: And the LC50 ([4]; read-out: LC50)?
A: Its LC50 is over 100 µM.

Q: And the TGI ([4]; read-out: TGI)?
A: Its TGI is over 100 µM.

Q: What about the GI50 ([4]; read-out: pGI50 (converted)) of the same compound?
A: Its GI50 is 0.55 µM.

Q: And the LC50 ([4]; read-out: pLC50 (converted))?
A: Its LC50 is over 100 µM.

Q: What about the TGI ([4]; read-out: pTGI) of the same compound?
A: Its TGI is over 100 µM.

Q: And the viability at 1 µM [5]?
A: The viability at 1 µM was 41%.

Q: What about the viability at 0.001 µM [6] of the same compound?
A: The viability at 0.001 µM was 93%.

Q: And the GI50 ([7]; read-out: GI50)?
A: Its GI50 is 0.56 µM.

Q: And the CC50 [7, 26]?
A: Its CC50 is over 100 µM.

Q: And the TGI ([7]; read-out: TGI)?
A: Its TGI is over 100 µM.

Q: And the GI50 ([7]; read-out: pGI50 (converted))?
A: Its GI50 is 0.562 µM.

Q: What about the CC50 [7, 27] of the same compound?
A: The CC50 was over 100 µM.

Q: And the TGI ([7]; read-out: pTGI)?
A: The TGI was over 100 µM.

Q: What about the GI50 ([8]; read-out: GI50) of the same compound?
A: Its GI50 is 0.26 µM.

Q: And the CC50 [8, 26]?
A: The CC50 was over 100 µM.

Q: And the TGI ([8]; read-out: TGI)?
A: Its TGI is 1.09 µM.

Q: And the GI50 ([8]; read-out: pGI50 (converted))?
A: Its GI50 is 0.257 µM.

Q: And the CC50 [8, 27]?
A: Its CC50 is over 100 µM.

Q: What about the TGI ([8]; read-out: pTGI (converted)) of the same compound?
A: The TGI was 1.1 µM.

Q: What about the viability at 0.1 µM [9] of the same compound?
A: Its viability at 0.1 µM is 93%.

Q: And the viability at 1 µM [10]?
A: Its viability at 1 µM is 33%.

Q: And the GI50 ([11]; read-out: GI50)?
A: The GI50 was 0.47 µM.

Q: What about the CC50 [11, 26] of the same compound?
A: Its CC50 is over 100 µM.

Q: And the TGI ([11]; read-out: TGI)?
A: Its TGI is over 100 µM.

Q: And the GI50 ([11]; read-out: pGI50 (converted))?
A: Its GI50 is 0.468 µM.

Q: And the CC50 [11, 27]?
A: The CC50 was over 100 µM.

Q: And the TGI ([11]; read-out: pTGI)?
A: The TGI was over 100 µM.

Q: What about the viability at 1 µM [12] of the same compound?
A: The viability at 1 µM was 20%.

Q: And the viability at 0.1 µM [13]?
A: The viability at 0.1 µM was 94%.

Q: What about the viability at 1 µM [14] of the same compound?
A: Its viability at 1 µM is 14%.

Q: What about the viability at 0.1 µM [15] of the same compound?
A: Its viability at 0.1 µM is 93%.

Q: And the GI50 ([16]; read-out: GI50)?
A: Its GI50 is 0.32 µM.

Q: What about the CC50 [16, 26] of the same compound?
A: The CC50 was over 100 µM.

Q: And the TGI ([16]; read-out: TGI)?
A: Its TGI is over 100 µM.

Q: What about the GI50 ([16]; read-out: pGI50 (converted)) of the same compound?
A: The GI50 was 0.316 µM.

Q: And the CC50 [16, 27]?
A: Its CC50 is over 100 µM.

Q: And the TGI ([16]; read-out: pTGI)?
A: The TGI was over 100 µM.

Q: What about the viability at 100 µM [17] of the same compound?
A: The viability at 100 µM was 38%.

Q: And the viability at 0.001 µM [18]?
A: Its viability at 0.001 µM is 89%.

Q: And the viability at 100 µM [19]?
A: Its viability at 100 µM is 35%.

Q: What about the viability at 1 µM [20] of the same compound?
A: The viability at 1 µM was 41%.

Q: And the viability at 1 µM [21]?
A: The viability at 1 µM was 49%.

Q: What about the viability at 0.1 µM [22] of the same compound?
A: The viability at 0.1 µM was 88%.

Q: What about the GI50 ([23]; read-out: GI50) of the same compound?
A: Its GI50 is over 100 µM.

Q: And the LC50 ([23]; read-out: LC50)?
A: The LC50 was over 100 µM.

Q: What about the TGI ([23]; read-out: TGI) of the same compound?
A: The TGI was over 100 µM.

Q: What about the GI50 ([23]; read-out: pGI50 (converted)) of the same compound?
A: The GI50 was over 100 µM.

Q: And the LC50 ([23]; read-out: pLC50 (converted))?
A: The LC50 was over 100 µM.

Q: And the TGI ([23]; read-out: pTGI)?
A: The TGI was over 100 µM.

Q: And the viability at 1 µM [24]?
A: The viability at 1 µM was 25%.

Q: What about the GI50 ([25]; read-out: GI50) of the same compound?
A: Its GI50 is 0.69 µM.

Q: And the LC50 ([25]; read-out: LC50)?
A: The LC50 was over 100 µM.

Q: And the TGI ([25]; read-out: TGI)?
A: Its TGI is over 100 µM.

Q: And the GI50 ([25]; read-out: pGI50 (converted))?
A: Its GI50 is 0.692 µM.

Q: What about the LC50 ([25]; read-out: pLC50 (converted)) of the same compound?
A: Its LC50 is over 100 µM.

Q: What about the TGI ([25]; read-out: pTGI) of the same compound?
A: The TGI was over 100 µM.
